Data taken from ChEMBL document CHEMBL3351978, “Optimization of 1,2,4-Triazolopyridines as Inhibitors of Human 11β-Hydroxysteroid Dehydrogenase Type 1 (11β-HSD-1)” (ACS Med Chem Lett, 2014).
In brackets after ≈: the same amount, converted by molar mass. Activity calls are given as the source filed them. No cut-off for these calls is given here.

Tests used:
HEK293-EBNA = experiment: Inhibition of cynomolgus monkey recombinant 11beta-HSD-1 expressed in HEK293 EBNA cells using [3H]-cortisone and NADPH by scintillation proximity assay; assay type: cell-based; settings: Macaca fascicularis
[1] = Stability in rat microsomes assessed as parent compound remaining after 30 mins; assay type: ADME, Microsome; settings: read-out: Stability
[2] = Stability in […] monkey microsomes assessed as parent compound remaining after 30 mins; assay type: ADME, Macaca fascicularis, Microsome; settings: read-out: Stability
[3] = Solubility at pH 7.4; assay type: physicochemical; settings: buffer
[4] = AUC (0 to 8 hrs) in Balb/C mouse at 3.5 mg/kg, po; assay type: ADME, organism-based; set-up: time < 8 hr, dose 3.5 mg/kg, route oral; settings: plasma
How it was run: (§1)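 Male Balb/C mice were given a single oral dose of 3.5 mpk in 0.5% methocel/0.1% Tween-80 in water.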

[5] = Stability in human microsomes assessed as parent compound remaining after 30 mins; assay type: ADME, Microsome; settings: read-out: Stability
[6] = Stability in mouse microsomes assessed as parent compound remaining after 30 mins; assay type: ADME, Microsome; settings: read-out: Stability
[7] = Cmax in Balb/C mouse at 3.5 mg/kg, po; assay type: ADME, organism-based; set-up: dose 3.5 mg/kg, route oral; settings: in vivo; how it was run: as §1
[8] = Tmax in Balb/C mouse at 3.5 mg/kg, po; assay type: ADME, organism-based; set-up: dose 3.5 mg/kg, route oral; settings: in vivo; how it was run: as §1

SMILES	inhibition (HEK293-EBNA)	also measured
Clc1ccc(C2(c3nnc4c(OC5CCC5)cccn34)CC2)cc1	Active	–
Cc1cccn2c(C3(c4ccc(Cl)cc4)CC3)nnc12	Active	–
CC(C)c1cccn2c(C3(c4ccc(Cl)cc4)CC3)nnc12	Active	–
Clc1ccc(C2(c3nnc4c(C5CC5)cccn34)CC2)cc1	Active	remaining at 0.5 h [1]: 100%; remaining at 0.5 h [2]: 100%; solubility [3]: 76 µg/mL (≈ 245 µM); AUC(0-t) at 8 h [4]: 5.6 µM·h; remaining at 0.5 h [5]: 100%; remaining at 0.5 h [6]: 100%; Cmax [7]: 2500 nM; Tmax [8]: 1 h
Clc1ccc(C2(c3nnc4c(OC5CCOCC5)cccn34)CC2)cc1	Active	–
Clc1ccc(C2(c3nnc4c(OC5CCCCC5)cccn34)CC2)cc1	inactive	–
Clc1ccc(C2(c3nnc4c(C5CCC5)cccn34)CC2)cc1	Active	–
Clc1ccc(C2(c3nnc4c(OCC5CC5)cccn34)CC2)cc1	Active	–
